From article PMC4811700 (European journal of medicinal chemistry, 2016) come the findings set out here.

The target of one assay is Mcl-1 (Homo sapiens, UniProt Q07820). The experiment in a line: Fluorescence polarization competition assay. The assay is classed as binding. The note with it: for change in experimental free energy of binding to Mcl-1: relative to the preceding compound in the series 3b, 3a, 3bi, 3bl; for binding affinity to Mcl-1 in vitro: data not shown. For orientation: Polarisation of emitted light reports the rotation of a fluorescent probe.
Chain of Mcl-1 (Q07820 172-327): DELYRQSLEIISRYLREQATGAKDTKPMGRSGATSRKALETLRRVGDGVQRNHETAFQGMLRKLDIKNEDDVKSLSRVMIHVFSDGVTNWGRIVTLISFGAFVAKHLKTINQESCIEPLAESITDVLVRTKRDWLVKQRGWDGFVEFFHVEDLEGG

Another assay deals with Mcl-1^172-327 (Homo sapiens, UniProt Q07820). The experiment in a line: NMR 1H,15N-HSQC with 15N-labeled Mcl-1. The assay is classed as binding. To be noted: 131 μM 15N-labeled Mcl-1, 182 μM compound. A digest of the protocol:
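2D 1H,15N-fast HSQC collected at 25 °C, 800 MHz, with and without compound. Buffer: 20 mM HEPES pH 6.8, 50 mM NaCl, 3 mM DTT, 20% D2O, 5% d6-DMSO. Backbone amide shift changes monitored.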

Chain of Mcl-1^172-327 (Q07820 172-327): as above

For the compound `O=C(O)c1cc(S(=O)(=O)Nc2ccc(Br)cc2)c2ccccc2c1O` [Compound 3a, 4-(N-(4-bromophenyl)sulfamoyl)-1-hydroxy-2-naphthoic acid], the “change in experimental free energy of binding to Mcl-1” value (“change in experimental free energy” for short) at Mcl-1 is -2.1 kcal/mol.
Turning to `CC(C)CN(c1ccc(OC(C)C)cc1)S(=O)(=O)c1cc(C(=O)O)c(O)c2ccccc12` [Compound 3ba, 1-Hydroxy-4-(N-isobutyl-N-(4-isopropoxyphenyl)sulfamoyl)-2-naphthoic acid], the “interaction with Mcl-1 by HSQC chemical shift perturbation” value on Mcl-1^172-327 is listed as “direct interaction”.
In the case of `Cc1cc(Oc2ccc(NS(=O)(=O)c3cc(C(=O)O)c(O)c4ccccc34)cc2)cc(C)c1Cl` [Compound 3bi, 4-(N-(4-(4-Chloro-3,5-dimethylphenoxy)phenyl)sulfamoyl)-1-hydroxy-2-naphthoic acid], the “change in experimental free energy” value at Mcl-1 is on record as -1.9 kcal/mol.
As to `Cc1cc(Oc2ccc(N(Cc3ccccc3)S(=O)(=O)c3cc(C(=O)O)c(O)c4ccccc34)cc2)cc(C)c1Cl` [Compound 3bl, 4-(N-Benzyl-N-(4-(4-chloro-3,5-dimethylphenoxy)phenyl)sulfamoyl)-1-hydroxy-2-naphthoic acid], at Mcl-1, the “change in experimental free energy” value was -0.8 kcal/mol.
On to `O=C(O)c1cc(S(=O)(=O)NCC2CCCCC2)c2ccccc2c1O` [Compound 3g, 4-(N-(Cyclohexylmethyl)sulfamoyl)-1-hydroxy-2-naphthoic acid], for which the “fold improvement in Mcl-1 inhibitory activity” value on Mcl-1 (relative to unsubstituted benzylic amine derivative 3c) was found to be 8 fold.
Consider `COc1c(C(=O)O)cc(S(=O)(=O)N(CC(C)C)c2ccc(Br)cc2)c2ccccc12` [Compound 12, 4-(N-(4-Bromophenyl)-N-isobutylsulfamoyl)-1-methoxy-2-naphthoic acid], for which the “fold reduction in Mcl-1 activity” value on Mcl-1 (methylation of hydroxyl group, relative to 3ca) was approximately 40 fold.
For the compound `COC(=O)c1cc(S(=O)(=O)N(CC(C)C)c2ccc(OC(C)C)cc2)c2ccccc2c1O` [Compound 13, Methyl 1-hydroxy-4-(N-isobutyl-N-(4-isopropoxyphenyl)sulfamoyl)-2-naphthoate], the “binding affinity to Mcl-1 in vitro” value at Mcl-1 is given as “no binding affinity”.
Consider `CC(=O)OCOC(=O)c1cc(S(=O)(=O)N(CC(C)C)c2ccc(OC(C)C)cc2)c2ccccc2c1O` [Compound 14, Acetoxymethyl 1-hydroxy-4-(N-isobutyl-N-(4-isopropoxyphenyl)sulfamoyl)-2-naphthoate], for which the “binding affinity to Mcl-1 in vitro” value on Mcl-1 was “no binding affinity”.
